Reference: ChEMBL document CHEMBL3352550, “Discovery and optimization of 4,5-diarylisoxazoles as potent dual inhibitors of pyruvate dehydrogenase kinase and heat shock protein 90” (J Med Chem, 2014)

What was measured:
[1] = target: T1, [Pyruvate dehydrogenase (acetyl-transferring)] kinase isozyme 1, mitochondrial (Homo sapiens, UniProt Q15118); assay: Inhibition of recombinant PDHK1 (unknown origin) expressed in Escherichia coli at 10 uM incubated for 1 hr by ELISA
Summary of the method: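 Recombinant His6-SUMO-PDHK1 was expressed in E. coli and purified on nickel resin. It was used at 0.25 µg/well on immobilized PDHA1 substrate (0.5 µg/well) with 10 µM ATP in 50 mM HEPES, 10 mM MgCl2 and 1 mM EGTA. Compounds were screened at 10 µM and percent inhibition was recorded. Detection used anti-p-PDHA1(S293) for 1 h and HRP secondary antibody for 1 h, then o-phenylenediamine, read at OD490.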

[2] = target: T1, [Pyruvate dehydrogenase (acetyl-transferring)] kinase isozyme 1, mitochondrial; assay: Inhibition of recombinant PDHK1 (unknown origin) expressed in Escherichia coli incubated for 1 hr by ELISA
Heat shock protein HSP90 = Heat shock protein HSP90 (Homo sapiens, UniProt P07900+P08238); assay: Inhibition of geldanamycin-BODIPY binding to full-length HSP90 (unknown origin) by fluorescence polarization based competition assay; assay type: protein assay
Summary of the method: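 Fluorescence polarization competition using full-length HSP90 and geldanamycin-BODIPY as probe.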

T1 sequence (Q15118 whole entry): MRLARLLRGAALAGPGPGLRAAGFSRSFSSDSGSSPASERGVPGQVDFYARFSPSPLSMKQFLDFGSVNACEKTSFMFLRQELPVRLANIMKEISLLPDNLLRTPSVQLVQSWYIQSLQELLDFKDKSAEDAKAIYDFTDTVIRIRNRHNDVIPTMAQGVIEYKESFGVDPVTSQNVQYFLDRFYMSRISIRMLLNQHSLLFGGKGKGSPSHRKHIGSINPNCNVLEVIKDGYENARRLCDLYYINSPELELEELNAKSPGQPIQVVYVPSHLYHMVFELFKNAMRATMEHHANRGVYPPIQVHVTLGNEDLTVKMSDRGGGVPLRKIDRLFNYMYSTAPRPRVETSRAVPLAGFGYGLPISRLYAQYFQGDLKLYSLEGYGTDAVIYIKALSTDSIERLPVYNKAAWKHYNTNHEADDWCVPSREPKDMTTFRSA

**Q.** For `COc1ccc(-c2c(/C=C/C(=O)N3CCN(c4ccccc4OC)CC3)noc2-c2cc(Cl)c(O)cc2O)cc1`, which inhibition [1] is on record?
**A.** > 50%

**Q.** And the IC50 [2]?
**A.** 845 nM

**Q.** And the IC50 (Heat shock protein HSP90)?
**A.** 596 nM

**Q.** With `COc1ccc(N2CCN(C(=O)/C=C/c3noc(-c4cc(Cl)c(O)cc4O)c3-c3ccc(O)cc3)CC2)cc1` as the compound, how does the inhibition [1] read?
**A.** > 50%

**Q.** What about the IC50 [2] of the same compound?
**A.** 952 nM

**Q.** What about the IC50 (Heat shock protein HSP90) of the same compound?
**A.** 576 nM

**Q.** With `COc1ccc(-c2c(C(=O)NCc3ccc(Cl)cc3Cl)noc2-c2cc(Cl)c(O)cc2O)cc1` as the compound, how does the inhibition [1] read?
**A.** > 50%

**Q.** What about the IC50 [2] of the same compound?
**A.** 610 nM

**Q.** What about the IC50 (Heat shock protein HSP90) of the same compound?
**A.** 1600 nM

**Q.** Which results are given for `COc1ccc(-c2c(C(=O)NC3CCN(S(C)(=O)=O)CC3)noc2-c2cc(Cl)c(O)cc2O)cc1`?
**A.** inhibition [1]: > 50%; IC50 [2]: 130 nM; IC50 (Heat shock protein HSP90): 45 nM

**Q.** For `COc1ccc(-c2c(C(=O)NC3CCN(Cc4ccc(Cl)cc4Cl)CC3)noc2-c2cc(Cl)c(O)cc2O)cc1`, which inhibition [1] is on record?
**A.** > 50%

**Q.** What about the IC50 [2] of the same compound?
**A.** 160 nM

**Q.** What about the IC50 (Heat shock protein HSP90) of the same compound?
**A.** 127 nM

**Q.** How did the inhibition [1] turn out when `COc1ccc(-c2c(/C=C/C(=O)N3CCN(c4ccccn4)CC3)noc2-c2cc(Cl)c(O)cc2O)cc1` was run?
**A.** > 50%

**Q.** What about the IC50 [2] of the same compound?
**A.** 1050 nM

**Q.** What about the IC50 (Heat shock protein HSP90) of the same compound?
**A.** 215 nM

**Q.** What does the source list for `O=C(/C=C/c1noc(-c2cc(Cl)c(O)cc2O)c1-c1ccc(O)cc1)N1CCN(c2ccccn2)CC1`?
**A.** inhibition [1]: > 50%; IC50 [2]: 878 nM; IC50 (Heat shock protein HSP90): 357 nM

**Q.** What does the source list for `COc1ccc(-c2c(/C=C/C(=O)N3CCN(c4ccc(Cl)c(Cl)c4)CC3)noc2-c2cc(Cl)c(O)cc2O)cc1`?
**A.** inhibition [1]: > 50%; IC50 [2]: 4310 nM; IC50 (Heat shock protein HSP90): 4232 nM

**Q.** What does the source list for `CCNC(=O)N1CCC(NC(=O)c2noc(-c3cc(Cl)c(O)cc3O)c2-c2ccc(OC)cc2)CC1`?
**A.** inhibition [1]: > 50%; IC50 [2]: 150 nM; IC50 (Heat shock protein HSP90): 20 nM

**Q.** How did the inhibition [1] turn out when `COc1ccc(-c2c(C(=O)NC3CCN(Cc4ccncc4)CC3)noc2-c2cc(Cl)c(O)cc2O)cc1` was run?
**A.** > 50%

**Q.** And the IC50 [2]?
**A.** 59 nM

**Q.** And the IC50 (Heat shock protein HSP90)?
**A.** 15 nM

**Q.** Which inhibition [1] does the source give for `O=C(/C=C/c1noc(-c2cc(Cl)c(O)cc2O)c1-c1ccc(O)cc1)N1CCN(c2ccc(Cl)c(Cl)c2)CC1` here?
**A.** > 50%

**Q.** And the IC50 [2]?
**A.** 1420 nM

**Q.** And the IC50 (Heat shock protein HSP90)?
**A.** 3939 nM

**Q.** What does the source list for `COc1ccc(-c2c(C(=O)N3CCC(Cc4ccccc4)CC3)noc2-c2cc(Cl)c(O)cc2O)cc1`?
**A.** inhibition [1]: < 50%; IC50 [2]: > 10000 nM; IC50 (Heat shock protein HSP90): > 10000 nM

**Q.** How did the inhibition [1] turn out when `O=C(/C=C/c1noc(-c2cc(Cl)c(O)cc2O)c1-c1ccc(O)cc1)N1CCN(c2cccc(C(F)(F)F)c2)CC1` was run?
**A.** > 50%

**Q.** What about the IC50 [2] of the same compound?
**A.** 2950 nM

**Q.** And the IC50 (Heat shock protein HSP90)?
**A.** 1859 nM

**Q.** Which results are given for `COc1ccc(-c2c(C(=O)NC3CCN(C(C)=O)CC3)noc2-c2cc(Cl)c(O)cc2O)cc1`?
**A.** inhibition [1]: > 50%; IC50 [2]: 210 nM; IC50 (Heat shock protein HSP90): 25 nM

**Q.** With `O=C(/C=C/c1noc(-c2cc(Cl)c(O)cc2O)c1-c1ccc(O)cc1)N1CCN(c2ncccn2)CC1` as the compound, how does the inhibition [1] read?
**A.** > 50%

**Q.** What about the IC50 [2] of the same compound?
**A.** 521 nM

**Q.** What about the IC50 (Heat shock protein HSP90) of the same compound?
**A.** 338 nM

**Q.** What does the source list for `COc1ccc(-c2c(C(=O)Nc3ccncc3)noc2-c2cc(Cl)c(O)cc2O)cc1`?
**A.** inhibition [1]: > 50%; IC50 [2]: 580 nM; IC50 (Heat shock protein HSP90): 154 nM

**Q.** What does the source list for `COc1ccc(-c2c(/C=C/C(=O)N3CCN(c4ccccc4)CC3)noc2-c2cc(Cl)c(O)cc2O)cc1`?
**A.** inhibition [1]: > 50%; IC50 [2]: 1920 nM; IC50 (Heat shock protein HSP90): 677 nM

**Q.** What does the source list for `COc1ccc(-c2c(C(=O)Nc3ccc(N(C)C)cc3)noc2-c2cc(Cl)c(O)cc2O)cc1`?
**A.** inhibition [1]: > 50%; IC50 [2]: 380 nM; IC50 (Heat shock protein HSP90): 91 nM

**Q.** Which results are given for `COc1ccc(-c2c(/C=C/C(=O)N3CCN(c4ccc(OC)cc4)CC3)noc2-c2cc(Cl)c(O)cc2O)cc1`?
**A.** inhibition [1]: > 50%; IC50 [2]: 557 nM; IC50 (Heat shock protein HSP90): 700 nM

**Q.** Which results are given for `COc1ccc(-c2c(/C=C/C(=O)N3CCN(c4cccc(C(F)(F)F)c4)CC3)noc2-c2cc(Cl)c(O)cc2O)cc1`?
**A.** inhibition [1]: > 50%; IC50 [2]: 2370 nM; IC50 (Heat shock protein HSP90): 2255 nM

**Q.** With `COc1ccc(-c2c(C(=O)NC3CCN(CC(C)C)CC3)noc2-c2cc(Cl)c(O)cc2O)cc1` as the compound, how does the inhibition [1] read?
**A.** > 50%

**Q.** What about the IC50 [2] of the same compound?
**A.** 68 nM

**Q.** And the IC50 (Heat shock protein HSP90)?
**A.** 23 nM

**Q.** Which results are given for `COc1ccc(-c2c(/C=C/C(=O)N3CCN(c4cccc(OC)c4)CC3)noc2-c2cc(Cl)c(O)cc2O)cc1`?
**A.** inhibition [1]: > 50%; IC50 [2]: 491 nM; IC50 (Heat shock protein HSP90): 718 nM
